According to ChEMBL document CHEMBL4602726, “Discovery of the First Vitamin K Analogue as a Potential Treatment of Pharmacoresistant Seizures” (J Med Chem, 2020):

Columns and labels:
[1] = Drug level in CD1 mouse plasma at 400 mg/kg, ip after 1 hr by LC-MS/MS analysis; format: ADME, organism-based
Procedure, shortened: (§1)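 Male mice fasted overnight and given ip dose in 95% Miglyol 840/5% DMSO. Plasma precipitated 3:1 with acetonitrile plus internal standard. Brain homogenized 3:1 in PBS, then acetonitrile extraction. LC-MS/MS in MRM mode, standard curve 1 ng/mL–10 μg/mL. Ratio = mean tissue (ng/g) over mean plasma (ng/mL) concentration.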

[2] = Drug level in CD1 mouse plasma at 400 mg/kg, ip after 2 hrs by LC-MS/MS analysis; format: ADME, organism-based; procedure, shortened: as §1
[3] = AUClast in CD1 mouse at 5 mg/kg, iv measured after 0.083 to 24 hrs by LC-MS/MS analysis; format: ADME, organism-based; set-up: dose 5 mg/kg, time upper 24 hr, time lower 0.083 hr, route intravenous; conditions: in vivo
Procedure, shortened: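 Male CD-1 mice, 3 per route. Oral and ip at 20 mg/kg by gavage needle; iv at 5 mg/kg by tail vein. Vehicles were 20% DMA:40% PEG300:40% H2O for oral/iv and 5% DMSO:95% Neobee for ip. Blood sampled 0.083–24 h, plasma protein-precipitated with acetonitrile plus internal standard, LC-MS/MS (MRM). Non-compartmental analysis, linear trapezoidal AUC.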

[4] = Drug level in CD1 mouse brain at 400 mg/kg, ip after 2 hrs by LC-MS/MS analysis; format: ADME, organism-based; conditions: read-out: Drug uptake; procedure, shortened: as §1
[5] = Toxicity in CF1 mouse assessed as induction of abdominal constriction measured during 1 hr observation period by writhing test; conditions: in vivo

CC(C)CCNC1=CC(=O)c2ccccc2C1=O
concentration at 1 h [1]: 1690 ng/mL
concentration at 2 h [2]: 2750 ng/mL
AUC(0-t) [3]: 636 ng·h/mL
concentration at 2 h [4]: 4930 ng/g
Activity [5]: Toxic
